Here are results for 26 molecules from PubChem BioAssay AID573 (SRMLSC, 2007).

The structures appear in SMILES notation. In all, about 65,000 compounds went through this assay and about 1,400 (2.2%) were called active. Many of the other results were omitted from the sample, so actives are more common in it than they were. Unmarked numbers belong to inactive results.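 Rule for the calls: active = growth inhibition at or above a cutoff equal to the mean over every tested compound plus 3 SD (cut at about 60% in these data); inactive = the rest.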

This assay in a line: E. coli ΔtolC antibacterial growth inhibition – strain BW25113 ΔtolC::kan, 384-well, primary screen (AID 573). To be noted: E. coli BW25113 tolC mutant growth, OD615; hits give high values; screened at 10 µM (by protocol). The gist of the method: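 Doses: one dose of 10 µM final / Material: E. coli BW25113 ΔtolC::kan, tolC deletion mutant strain / Buffer or medium: LB with kanamycin 50 µg/mL / Evaluation: percent growth inhibition / Detection: optical density read at 615 nm / Incubation: 37 °C, 20 h exposure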
Take `Cc1ccc2c(c1)c1ncnc(N3CCc4ccccc4C3)c1n2C`: the growth inhibition is 21.5%.
Consider `CC(C)c1ccc(N2CC(C(=O)Nc3nccs3)CC2=O)cc1` (stereo unspecified), for which the growth inhibition is 9.63%.
The same measure for `Cc1cc(NC(=O)CN2CCC(O)(c3cccc(F)c3)CC2)no1`: -18.6%.
For `C=CCOc1nc2c(c(=O)n(C)c(=O)n2C)n1Cc1ccc(Cl)cc1Cl` the value was 12.2%.
As for `COc1ccccc1N1CCN(C(=O)c2cc3c(-c4ccc(Cl)cc4)nn(C)c3s2)CC1`, the growth inhibition was 14.7%.
The same measure for `Cc1nc2c(-c3ccccc3)c(C)[nH]n2c(=O)c1Cl`: 98% (active); for `CCC(Oc1ccccc1)C(=O)NCc1cccnc1` (stereo unspecified): -6.02%.
The same measure for `CCN=C1SC(CC(=O)Nc2ccc(C)cc2)C(=O)N1CC` (stereo unspecified): -9.63%; for `COc1ccc(N2CCN(Cc3cc(=O)oc4ccc5ccccc5c34)CC2)cc1`: 11.6%; for `CCS(=O)(=O)n1nc(-c2ccccc2)nc1SCc1ccccc1`: 62.5% (active).
The same measure for `Cn1c(=O)[nH]c(=O)c2c1nc(NCCCn1ccnc1)n2Cc1cccc(Br)c1`: -18.6%; for `c1csc(-c2nc(-c3ccncc3)no2)c1`: 1.08%.
For `CCn1cc(C(=O)NCc2ccc3c(c2)OCO3)c2cc(OC)c(OC)cc2c1=O`, the growth inhibition was -12.7%.
For `CCc1nnc(NC(=O)c2ccc(S(=O)(=O)NC3CCCCC3)cc2)s1` the value was 18.5%; for `O=C(Nc1nnc(-c2ccc(Cl)cc2)o1)c1ccccc1Br`, 100% (active); for `CCCCCCn1c(CN2CCCC(C)C2)nc2c1c(=O)n(C)c(=O)n2C` (stereo unspecified), 60.7% (active).
For the molecule `O=C(Nc1ccccc1N1CCN(c2ccccc2)CC1)c1cccc(F)c1`, the growth inhibition is 17.8%.
For `CC1(N2CCOCC2)CC2(O)C(=[N+]1[O-])CCc1nonc12` (stereo unspecified) the value was -7.92%.
With `CCCCCCn1c(CN2CCCCC2)nc2c1c(=O)n(C)c(=O)n2C`, the growth inhibition was -3.32%.
The same measure for `CC1CCCCN1S(=O)(=O)c1ccc(C(=O)Nc2nnc(-c3cccs3)o2)cc1` (stereo unspecified): 99.1% (active).
For `CCCCc1nc2ccccc2c(=O)n1NC(=O)c1c(O)c2cccc3c2n(c1=O)CC3` the value was 34.2%; for `CCCCCCn1c(SCC(=O)c2ccccc2)nc2c1c(=O)[nH]c(=O)n2C`, 14.9%; for `C=C(C)COc1ccc(-c2n[nH]c(C)c2-c2ccccc2OC)c(O)c1`, 88.4% (active).
The same measure for `CCCc1nnc(NC(=O)CN2C(=O)c3ccccc3S2(=O)=O)s1`: -16.8%; for `O=C(Nc1nc(-c2ccncc2)cs1)C1COc2ccccc2O1` (stereo unspecified): 36.7%; for `O=C(O)c1ccc(NS(=O)(=O)c2cccc3nsnc23)cc1`: -25%.
